Source: BindingDB's records for doi:10.1021/acsmedchemlett.0c00208 (University of Bonn, 2020)

Molecular target: T1, N-arachidonyl glycine receptor (Homo sapiens, UniProt Q14330)
T1 sequence (Q14330 whole entry): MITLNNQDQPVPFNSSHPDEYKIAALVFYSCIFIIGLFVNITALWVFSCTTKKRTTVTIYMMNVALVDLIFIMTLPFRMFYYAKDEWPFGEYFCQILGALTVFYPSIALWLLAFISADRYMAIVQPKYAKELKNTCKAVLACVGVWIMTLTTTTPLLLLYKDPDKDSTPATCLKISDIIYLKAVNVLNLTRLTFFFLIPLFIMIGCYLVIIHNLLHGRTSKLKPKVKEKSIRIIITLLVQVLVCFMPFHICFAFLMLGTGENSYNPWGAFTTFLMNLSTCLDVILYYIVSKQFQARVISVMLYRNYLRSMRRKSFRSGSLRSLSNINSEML
Test: […] at Prolink1-tagged human GPR18 receptor expressed in CHO cells assessed as […] by measuring 2-(3-(6-(4-chlorophenoxy)hexyloxy)benzylidene)-6,7-dihydro-2H-imidazo[2,1-b][1,3]thiazin-3(5H)-one IC50 at 1 uM after 90 mins by beta-galactosidase based topcount luminescence analysis
Outline: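 Human GPR18 stably expressed in CHO cells, β-arrestin enzyme complementation. Antagonist concentration-inhibition curves run against a fixed 1 μM agonist stimulus. IC50 and maximal inhibition derived from curves; means of three independent experiments, each in duplicate.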

## Cn1c(=O)c2c(nc3n2CCCN3CCc2c[nH]c3ccccc23)n(C)c1=O [9-(2-(1H-indol-3-yl)ethyl)-1,3-dimethyl-6,7,8,9-tetrahydropyrimido[1,2-a]purine-2,4(1H,3H)-dione]
  IC50: 0.944 µM
